Results reported in ChEMBL document CHEMBL3784986, “Discovery and Characterization of Biased Allosteric Agonists of the Chemokine Receptor CXCR3” (J Med Chem, 2016).
Activity calls are given as the source filed them. The rule behind the calls is not given here.

How the values were obtained:
[1] = target: T1, C-X-C chemokine receptor type 3 (Homo sapiens) (UniProt P49682); experiment: Positive allosteric modulation of human CXCR3 expressed in HEK293T cell membranes after 30 mins by [35S]GTPgammaS incorporation assay relative to CXCL11; type: functional; conditions: HEK-293T
T1 sequence (whole entry): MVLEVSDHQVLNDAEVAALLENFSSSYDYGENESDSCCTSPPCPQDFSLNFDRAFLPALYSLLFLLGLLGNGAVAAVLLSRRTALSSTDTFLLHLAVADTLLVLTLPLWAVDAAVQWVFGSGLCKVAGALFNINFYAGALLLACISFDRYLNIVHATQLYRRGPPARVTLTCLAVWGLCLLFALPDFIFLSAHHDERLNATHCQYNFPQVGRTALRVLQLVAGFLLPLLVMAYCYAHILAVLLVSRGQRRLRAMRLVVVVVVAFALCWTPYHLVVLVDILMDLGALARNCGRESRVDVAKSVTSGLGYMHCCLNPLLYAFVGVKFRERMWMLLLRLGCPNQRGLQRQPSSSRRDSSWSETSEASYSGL
Procedure, shortened: (§1)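 Membranes from HEK293 cells stably expressing CXCR3 (30 µg/mL protein) in 20 mM HEPES, 10 mM MgCl2, 100 mM NaCl, 100 mg/L saponin, pH 7.4. Compound plus 1 µM GDP preincubated 30 min at 37 °C, then 0.10 nM [35S]GTPγS added for 30 min at 37 °C. Filtered on GF/B and counted. Efficacy expressed as % of CXCL11. Three experiments in triplicate, pEC50 by nonlinear regression.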

[2] = target: T1, C-X-C chemokine receptor type 3 (Homo sapiens); experiment: Positive allosteric modulation of ProLink1-tagged wild type CXCR3 (unknown origin) expressed in HEK293T cells assessed as beta-arrestin-2 recruitment at 10 uM incubated for 4 hrs by chemiluminescence-based microplate reader method; type: cell-based; conditions: HEK-293T
Procedure, shortened: (§2)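 HEK293 cells stably expressing β-gal enzyme acceptor, transiently transfected with PK1- or PK2-tagged wild-type CXCR3, 2000 cells/well, grown overnight at 37 °C. Compounds or CXCL11 in PBS pH 7.4 with 0.20% BSA added for 4 h. Detection mix 60 min at room temperature, then chemiluminescence read. Efficacy expressed as % of CXCL11 effect. Two to three experiments in triplicate.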

[3] = target: T1, C-X-C chemokine receptor type 3 (Homo sapiens); experiment: Positive allosteric modulation of ProLink1-tagged wild type CXCR3 (unknown origin) expressed in HEK293T cells assessed as beta-arrestin-2 recruitment incubated for 4 hrs by chemiluminescence-based microplate reader method relative to CXCL11; type: cell-based; conditions: HEK-293T; procedure, shortened: as §2
[4] = target: T1, C-X-C chemokine receptor type 3 (Homo sapiens); experiment: Antagonist activity at CXCR3 (unknown origin) expressed in HEK293 cells assessed as inhibition of CXCL11-mediated cell migration after 5 hrs by transwell migration assay; type: cell-based
Procedure, shortened: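 CXCR3-transfected HEK293 cells (calcium phosphate, used 48 h post-transfection), serum-starved, pre-incubated 15 min with compound. Compound present in both upper chamber (1 × 10^5 cells/well, 0.2% serum DMEM) and lower chamber containing CXCL11. Migration 5 h at 37 °C. Migrated cells fixed in 3.7% formaldehyde, stained with crystal violet, counted in 5 predefined areas.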

[5] = target: T1, C-X-C chemokine receptor type 3 (Homo sapiens); experiment: Positive allosteric modulation of human CXCR3 expressed in HEK293T cell membranes after 30 mins by [35S]GTPgammaS incorporation assay; type: functional; conditions: HEK-293T; procedure, shortened: as §1
[6] = target: T1, C-X-C chemokine receptor type 3 (Homo sapiens); experiment: Displacement of [125I]CXCL11 from human CXCR3 isoform 1 expressed in African green monkey COS7 cells after 3 hrs by liquid scintillation counting method; type: cell-based; conditions: COS-7
Procedure, shortened: (§3)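 Cells washed in 50 mM HEPES/5 g/L BSA and chilled 15 min at 4 °C. Ligands added, then 10-15 pM [125I]CXCL11 (Chloramine-T labelled, HPLC-purified). Incubation 3 h at 4 °C, washes, bound radioactivity read by liquid scintillation.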

[7] = Cytotoxicity against HEK293T cells expressing CXCR3 at 10 uM incubated overnight by ApoTox-Glo Triplex assay; type: cell-based; conditions: human, hek-293t
Procedure, shortened: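 10,000 HEK293T cells stably expressing CXCR3 incubated overnight with compound at 10 µM. ApoTox-Glo triplex. Viability read by fluorescence at 400Ex/505Em (GF-AFC) and cytotoxicity at 485Ex/520Em (bis-AAF-R110), each after a 30 min reagent step. Caspase-3/7 luminescence then read after a further 30 min.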

[8] = target: T1, C-X-C chemokine receptor type 3 (Homo sapiens); experiment: Inhibition of CXCL11-mediated activation of human CXCR3 expressed in HEK cells; type: cell-based; conditions: HEK293
[9] = target: T1, C-X-C chemokine receptor type 3 (Homo sapiens); experiment: Induction of FLAG-tagged CXCR3 (unknown origin) internalization expressed in HEK293T cells at 10 uM after 60 mins by ELISA; type: cell-based; conditions: HEK-293T
Procedure, shortened: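 FLAG-CXCR3-transfected HEK293T cells replated on poly-D-lysine. At 48 h, serum-free DMEM with compound (10 µM) or CXCL11 (100 nM) for 1 h at 37 °C. Cells fixed in 4% formaldehyde. Surface receptor detected with anti-FLAG antibody and peroxidase-conjugated anti-mouse IgG, o-phenylenediamine substrate, stopped with 1M H2SO4, absorbance at 492 nm.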

[10] = target: T1, C-X-C chemokine receptor type 3 (Homo sapiens); experiment: Inhibition of CXCL10-mediated activation of human CXCR3 expressed in HEK cells; type: cell-based; conditions: HEK293
[11] = target: T1, C-X-C chemokine receptor type 3 (Homo sapiens); experiment: Effect on CXCL11-induced beta-arrestin-2 recruitment to wild type CXCR3 (unknown origin) expressed in HEK293T cells at 10 to 1000 nM incubated for 4 hrs by chemiluminescence-based microplate reader method; type: cell-based; conditions: HEK-293T
[12] = target: T1, C-X-C chemokine receptor type 3 (Homo sapiens); experiment: Positive allosteric modulation of CXCR3 (unknown origin) expressed in HEK293 cells assessed as induction of cell migration at 100 nM after 5 hrs by transwell migration assay relative to control; type: cell-based
Procedure, shortened: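 HEK293 cells transiently transfected with CXCR3 by calcium phosphate, used 48 h later, serum-starved. Compound placed in lower (source) chamber in 0.2% serum DMEM. Cells (1 × 10^5/well) in upper chamber, 5 h migration at 37 °C. Crystal-violet-stained migrated cells counted in 5 predefined areas and compared with buffer control.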

[13] = target: T1, C-X-C chemokine receptor type 3 (Homo sapiens); experiment: Displacement of [125I]CXCL11 from human CXCR3 isoform 1 expressed in African green monkey COS7 cells at 1 uM after 3 hrs by liquid scintillation counting method; type: cell-based; conditions: COS-7; procedure, shortened: as §3
[14] = target: T1, C-X-C chemokine receptor type 3 (Homo sapiens); experiment: Induction of C-terminal eGFP-tagged CXCR3 (unknown origin) internalization expressed in HEK293T cells at 1 to 10 uM after 60 mins by scanning laser confocal microscopy; type: cell-based; conditions: HEK-293T
Procedure, shortened: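 HEK293T cells transiently transfected with C-terminally eGFP-tagged CXCR3, moved to poly-L-lysine coverslips at 24 h. Two days post-transfection, treated 60 min at 37 °C with compound (10 µM and 1 µM) or 100 nM CXCL11. Fixed in 4% paraformaldehyde and imaged by confocal laser scanning microscopy.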

[15] = target: T1, C-X-C chemokine receptor type 3 (Homo sapiens); experiment: Positive allosteric modulation of ProLink2-tagged wild type CXCR3 (unknown origin) expressed in HEK293T cells assessed as beta-arrestin-2 recruitment incubated for 4 hrs by chemiluminescence-based microplate reader method relative to CXCL11; type: cell-based; conditions: HEK-293T; procedure, shortened: as §2
[16] = target: T1, C-X-C chemokine receptor type 3 (Homo sapiens); experiment: Positive allosteric modulation of ProLink1-tagged wild type CXCR3 (unknown origin) expressed in HEK293T cells assessed as beta-arrestin-2 recruitment incubated for 4 hrs by chemiluminescence-based microplate reader method; type: cell-based; conditions: HEK-293T; procedure, shortened: as §2

| Structure (SMILES) | Efficacy [1] | Activity [2] [%] | Efficacy [3] | inhibition [4] | pEC50 [5] | inhibition [6] | Activity [7] | inhibition [8] | Activity [9] | inhibition [10] | Activity [11] | fold change (FC) [12] | inhibition [13] | Activity [14] | Efficacy [15] [%] | pEC50 [16] |
| --- | --- | --- | --- | --- | --- | --- | --- | --- | --- | --- | --- | --- | --- | --- | --- | --- |
| CC(C)(C)OC(=O)NCCCC[C@H](NC(=O)[C@@H]1Cc2ccccc2CN1C(=O)CCC(=O)c1ccccc1)C(=O)NCC(c1ccccc1)c1ccccc1 | 47% | 70 | – | – | – | – | – | – | – | – | – | – | – | – | – | – |
| CC(C)(C)OC(=O)N[C@@H](CCCCNC(=O)[C@@H]1Cc2ccccc2CN1C(=O)CCC(=O)c1ccccc1)C(=O)NCC(c1ccccc1)c1ccccc1 | inactive | – | 30% | inactive | inactive | inactive | Non-toxic | inactive | Active | inactive | inactive | 0.25 | inactive | Active | 66 | – |
| COc1ccc(C(=O)CCC(=O)N2Cc3ccccc3C[C@H]2C(=O)NCCCC[C@H](NC(=O)OC(C)(C)C)C(=O)NCC(c2ccccc2)c2ccccc2)cc1 | 50% | – | inactive | inactive | – | inactive | Non-toxic | inactive | – | inactive | – | 0.25 | inactive | inactive | – | inactive |
